# Source: PubChem BioAssay (several laboratories)
# EP2 mod – EP2 receptor (human) modulation. P43116. EP2-expressing cells, cAMP HTRF FRET, PGE2 co-stimulation. induction, % at 25 µM. actives 0.83% (n = 260,000). AID 940;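 active = compounds whose cAMP rise, as percent of the full-agonist control response, exceeds 60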;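 also: rat C6 glioma line stably carrying human EP2 under a CMV promoter; the protocol text gives 20 µM as final concentration; 100% = response of wells given 1 µM PGE2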
# OX1R antag-1 – blocks the human orexin 1 receptor; O43613; CHO/OX1R cells, Fluo-8 calcium fluorescence, orexin A; inhibition, % at 5 µM; actives 0.43% (n = 330,000);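 active = inhibition above its plate's threshold, mean inhibition of all tested compounds on the plate plus 3 SD, cut at about 37% in these data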;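 also: 0% = orexin A challenge wells and 100% = SB-334867-A antagonist wells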
# Target sequence (O43613 whole entry, looked up): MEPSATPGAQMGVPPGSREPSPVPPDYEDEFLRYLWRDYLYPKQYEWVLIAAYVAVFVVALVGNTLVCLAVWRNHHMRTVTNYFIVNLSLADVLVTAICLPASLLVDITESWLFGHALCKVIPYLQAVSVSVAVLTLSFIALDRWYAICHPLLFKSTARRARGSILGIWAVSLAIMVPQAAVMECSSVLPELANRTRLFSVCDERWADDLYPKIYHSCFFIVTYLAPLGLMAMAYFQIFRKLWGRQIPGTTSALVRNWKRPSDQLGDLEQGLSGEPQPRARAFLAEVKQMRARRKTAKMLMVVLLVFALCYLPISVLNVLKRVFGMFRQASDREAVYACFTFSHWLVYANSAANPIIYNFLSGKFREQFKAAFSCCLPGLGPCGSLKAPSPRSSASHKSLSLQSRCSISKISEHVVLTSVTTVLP
# GPR7 antagonist – blocks human GPR7 receptor signaling | P48145 | GPR7-expressing cells, fluorescence antagonist assay | inhibition, % at 4.4 µM | actives 1.1% (n = 290,000); in the data active = inhibition above about 16%, passing the limit was not always enough;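 also: cells stimulated with the agonist NPW; 0% = agonist with vehicle and 100% = vehicle without agonist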
# CHO parental Ca – counter-screen: ATP calcium response change in parental CHO cells; parental CHO-K1, ATP-induced calcium, Fluo-8 fluorescence; inhibition, % at 5.6 µM; actives 0.63% (n = 330,000);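 active = inhibition above that plate's mean sample inhibition plus 3 SD, cut at about 26% in these data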;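 also: 0% = ATP-challenged DMSO wells and 100% = DMSO wells without ATP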
#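 Test system: parental CHO cells; detection: calcium-sensitive Fluo-8 fluorescence; evaluation: percent inhibition of calcium signal; also added: ATP as calcium-mobilizing challenge; repeats: one well per compound; control set: ATP-challenged DMSO wells low, unchallenged DMSO wells high; compound: single nominal dose of 5.6 µM per compound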
# EP2 antag – inhibitors of human EP2 prostaglandin E2 receptor | AID 1422 | actives 0.52% (n = 260,000) | inhibition, % at 25 µM | P43116 | C6 glioma cells expressing human EP2, cAMP TR-FRET; cells stimulated with saturating PGE2;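 active = percent inhibition above 40 after rounding to a whole number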;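 also: rat C6 glioma host cells with rolipram phosphodiesterase inhibitor present; the protocol text gives 20 µM as final concentration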
# OX1R antag-2 – antagonists of human orexin 1 receptor (OX1R); O43613; OX1R-expressing cells, FRET antagonist read-out; inhibition, % at 6.6 µM; actives 1.8% (n = 330,000); AID 485270; in the data active = inhibition mostly above about 38%, no sharp cut-off; inactive = mostly below about 40%;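 also: 0% = agonist challenge alone and 100% = reference antagonist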
# An asterisk follows results filed as active; x = no result shown. The list is not random: actives were taken first. Their share in the collection is about 3.7%.
SMILES,EP2 mod,OX1R antag-1,GPR7 antagonist,CHO parental Ca,EP2 antag,OX1R antag-2
CCCCSc1nc(C)cc(SCC(=O)N/N=C/c2cccc(OC)c2O)n1,-39,57*,-13,34*,x,70
O=C1CSC(=S)N1/N=C/c1cc(Br)c(O)c(Br)c1,x,90*,31,75*,x,46
C#CCOCCOCCOCCNc1nc(N2CCN(C(=O)CCCCCCCCCCNC(=O)[C@H](CCCCN)n3cc(CCO)nn3)CC2)nc(N2CCN(C(=O)CCCCCCCCCCNC(=O)[C@H](CCCCN)n3cc(C[C@@H](C)CC)nn3)CC2)n1,x,8,x,54*,x,5
CCSC(=O)N(CC)CC(=O)Nc1c(CC)cccc1CC,13,-11,21*,-9,14,22
CSc1nsc(N/N=C/c2ccc3c(c2)OCO3)c1C#N,-53,8,-1,12,4,41*
COC(=O)c1c(C)[nH]c(C(=O)COC(=O)c2c(C)noc2C)c1C,x,-21,x,-17,x,4
N#CC1=C2SCC(O)(c3ccccc3)N2C(=O)CC1c1cccs1 (centres undefined),-19,-16,17*,-11,10,16
N#Cc1c(-c2cccc([N+](=O)[O-])c2)nc2n(c1=O)CCS2,x,-11,9,2,x,40
CCCCn1c(SCc2nc(N)nc(Nc3ccccc3C)n2)nc2ccccc2c1=O,43,8,7,-19,7,71*
CC(C)Nc1ncnc2ccc(Br)cc12,13,19,-17,29*,4,25
CCC(C)N1CCC2(CC1)N=c1c(c3c4c5c(C)c(O)c3c(O)c1=NC(=O)C(C)=CC=C[C@H](C)[C@H](O)[C@@H](C)[C@@H](O)[C@@H](C)[C@H](OC(C)=O)[C@H](C)[C@@H](OC)C=CO[C@@](C)(O5)C4=O)N2 (some centres undefined),x,-24,x,-21,x,17
O=C(OCC(=O)N1CCOCC1)c1ccc(Cl)cc1[N+](=O)[O-],x,-11,3,3,x,32
CN1C(=O)S/C(=C/c2cccnc2)C1=O,25,1,1,-2,7,65*
O=C1Nc2ccccc2O/C1=C\c1ccccc1Br,x,4,-14,-16,x,45*
O=C(COC(=O)c1ccc([N+](=O)[O-])s1)NNC(=O)c1ccccc1,x,5,x,3,x,57*
COc1ccc(N(CC(=O)N2CCc3ccccc3C2)S(=O)(=O)c2c(C)nn(C)c2C)cc1,-3,-25,-10,-18,6,42*
COc1ccc(/C=N/NC(=O)c2ccoc2C)cc1COc1c(C)cccc1C,2,51*,22,74*,22,37
Cc1cc(C)n(CC(=O)N/N=C/c2ccc([N+](=O)[O-])s2)n1,-21,-10,-3,-4,3,58*
O=C(COC(=O)C1=COCCO1)Nc1ncc(Cl)cc1Cl,x,-18,x,-5,x,16
O=C(N/N=C/c1ccc(COc2ccc(Br)cc2)o1)c1ccc2c(c1)OCO2,x,x,-5,x,x,x
CCOC(=O)/C(C#N)=C1/C=C(C)NC(c2ccccc2O)=N1,34,25,-19,-3,11,40*
O=C(NCCF)C1Nc2ccc(OC(F)(F)F)cc2C2C=CCC12 (centres undefined),x,-15,x,-5,8,10
C=CC(C)(C)O[C@@H]1O[C@H](CO)[C@@H](O)[C@H](O)[C@H]1O,x,-4,x,-2,x,10
Cn1c(C(=O)N2CCC(C(=O)N3CCOCC3)CC2)cc2sccc21,-8,-4,20*,2,11,6
O=C(N/N=C/c1ccc(-c2ccc(Br)cc2)o1)c1ccc2c(c1)OCO2,-69,-15,20,-2,3,36*
SMILES,EP2 mod,OX1R antag-1,GPR7 antagonist,CHO parental Ca,EP2 antag,OX1R antag-2
O=C(O)c1ccccc1NC(=O)c1cc(-c2ccccc2)nc2ccccc12,x,-25,-8,-17,x,57*
CSc1ccc(N2CCN(CCCNC(=O)Nc3ccccc3F)CC2)cc1,-11,-30,-8,-30,-1,8
CCOC(=O)c1cc(-c2ccccc2)nc2ccc(C)cc12,66*,-41,8,-19,4,3
Cn1ncc(Br)c1C(=O)O,5,-3,-2,-9,7,2
COc1cccc(C2=NN(C(=O)c3ccc(C)o3)C(O)(C(F)(F)F)C2)c1 (centres undefined),51,-26,-15,-32,1,8
CSCCC(Nc1ncnc2ccc(Br)cc12)C(=O)O (centres undefined),44,4,-3,4,11,-12
CCc1nn2c(=O)c(S(=O)(=O)Nc3cccc(F)c3)c(C)nc2s1,x,-12,-12,-3,x,14
CCCCNS(=O)(=O)/C=C/c1ccccc1,6,-8,-8,-2,9,0
Cc1c(/C(Cc2ccccc2)=N/O)c2ccccc2n1C,63*,-15,0,-31,1,30
O=[N+]([O-])c1cc(/C=N\Nc2nc(-c3ccccc3)cs2)ccc1O,-102,4,-13,-29,48*,0
O=C(CSc1nc2ccc(Cl)cc2[nH]1)c1c[nH]c2ccccc12,-51,-4,7,-9,15,41*
O=[N+]([O-])c1ccc(O)c(/C=N/n2cnc3ccccc32)c1,-1,19,-3,-8,11,48*
O=C(CCC(=O)N1CCOc2ccccc21)NCCCN1CCN(Cc2ccccc2)CC1,x,-7,21*,-20,x,6
COC(=O)[C@@H]1O[C@H](SCCN)[C@@H](O)[C@H](O)[C@H]1O,21,x,x,x,50*,x
CCOCCCNC(=O)C(Cc1ccccc1)NS(=O)(=O)c1cccc2nsnc12 (centres undefined),8,-4,-12,-20,10,39
CC(=O)NC(Cc1ccc(C)cc1)C(=O)NC1CCN(C(=O)c2cnccn2)CC1 (centres undefined),17,-21,-14,-7,8,5
Cc1cc(S(=O)(=O)N2CCCOC2CNC(=O)C(=O)NCCc2ccco2)ccc1F (centres undefined),x,11,-7,-18,x,61*
CCOC(=O)N/N=C\c1ccc(C)s1,1,3,3,0,3,15
CN(CC(=O)Nc1ccc(N2CCOCC2)cc1)C(=O)c1ccc(O)c(Cl)c1,x,-1,-15,0,x,10
CCOc1ccc(-c2nnc(-c3cccs3)o2)cc1OCC,45,-25,-2,-9,4,7
CCOc1ccc(N(C(=O)c2ccco2)C(C(=O)NC2CCCC2)c2ccccc2)cc1 (centres undefined),61*,x,x,x,6,x
Cc1cc(O)c(N)c(C)c1Cl,-1,-22,-5,-14,10,54*
CC(C)[C@H]1CN(Cc2ccco2)CCN1C(=O)Nc1ccccc1F,-9,x,x,x,x,x
CC1CCC(NC(=O)C(NS(=O)(=O)c2cccc3nsnc23)C(C)C)CC1 (centres undefined),x,-17,-13,-18,x,32
CCOC(=O)c1oc2ccc(OC)cc2c1NC(=O)CN1CCN(C)CC1,1,-36,-4,-24,3,12
CCCCOc1ccc(S(=O)(=O)Nc2cccnc2)cc1,9,7,-15,39*,10,15
